High-throughput results: PubChem, several laboratories
Sampled rows, rich in hits. Any-hit rate of the full collection: about 2.2%.
Runt-SMMHC FRET = inhibitors of RUNX1 Runt–CBFb-SMMHC binding, primary screen, biochemical, FRET, Cerulean-Runt, Venus-CBFb-SMMHC, uHTS | Cerulean-Runt/Venus-CBFb-SMMHC FRET ratio 530/480, 1 h | 220,000 compounds, 0.74% hits | inhibition, % at 20 µM | Runt-related transcription factor 1 (Homo sapiens) + Core-binding factor subunit beta …;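 active means mean inhibition across duplicate retests at 20 µM reaching about 50%, limit read from the data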;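 further: 0% = DMSO wells and 100% = wells with excess untagged CBFb-SMMHC; inhibitors lower the FRET ratio by blocking Runt binding to CBFb-SMMHC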
Hck Nef HTS = inhibitors of Nef-activated human Hck kinase, primary screen, biochemical, Z-Lyte FRET, 384-well, Hck-YEEI | Tyrosine-protein kinase HCK (Homo sapiens), P08631 | Recombinant Hck-YEEI plus Nef, Z-Lyte FRET kinase assay | inhibition, % at 20 µM | 220,000 compounds, 0.68% hits | AID 463187, 2010;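 active means Hck-Nef kinase inhibition above about 50%, limit read from the data; inactive means inhibition below that limit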;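 further: 0% = DMSO with Hck plus Nef and 100% = Hck alone without Nef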
14-3-3 Bad inh = inhibitors of 14-3-3 zeta/Bad binding, primary screen, biochemical, TR-FRET, bovine 14-3-3 zeta; AID 781, 2007; 220,000 compounds, 0.71% hits; inhibition, % at 21.7 µM; TR-FRET 14-3-3zeta/Dy647-pBad peptide displacement, 1 h;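 active means inhibition above about 70%, limit read from the data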;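 further: 0% = full 14-3-3 plus peptide FRET controls and 100% = background without 14-3-3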
Target sequence (P63103 whole entry, looked up): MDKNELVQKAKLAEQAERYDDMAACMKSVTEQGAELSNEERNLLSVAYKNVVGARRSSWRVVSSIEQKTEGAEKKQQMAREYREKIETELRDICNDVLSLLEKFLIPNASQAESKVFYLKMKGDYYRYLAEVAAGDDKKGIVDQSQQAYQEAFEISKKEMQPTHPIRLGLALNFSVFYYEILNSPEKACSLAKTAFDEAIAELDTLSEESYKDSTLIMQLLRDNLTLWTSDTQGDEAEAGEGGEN
TbHK1 inh = Trypanosoma brucei hexokinase 1 inhibitors, primary screen, biochemical, G6PDH-coupled NADH absorbance, MLSCN library | AID 1430, 2008 | recombinant TbHK1, G6PDH-coupled NADH A340 | inhibition, % at 10 µM | hexokinase 1 [Trypanosoma brucei] | 220,000 compounds, 0.11% hits;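 active means inhibition of 50% or more in the single-dose primary screen; inactive means inhibition below 50%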
Runt-CBFb FRET = inhibitors of RUNX1 Runt–CBFb binding, primary screen, biochemical, FRET, Cerulean-Runt, Venus-CBFb, uHTS; inhibition, % at 20 µM; Runt-related transcription factor 1 (Homo sapiens) + Core-binding factor subunit beta …; 220,000 compounds, 0.46% hits; Cerulean-Runt/Venus-CBFb FRET ratio 530/480, 1 h;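 active means inhibition over about 50% at 20 µM in the single-dose screen, limit read from the data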;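 further: 0% = DMSO wells and 100% = excess unlabeled CBFb competitor control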
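Buffer or medium: Tris pH 7.5 buffer with BSA. Assay system: Cerulean-labeled Runt domain protein. Amount: each fluorescent fusion protein 100 nM. Read-out basis: loss of energy transfer signal. Incubation: 1 h compound exposure, room temperature. Probe or stimulus: Venus-CBFb binding partner, 100 nM. Detection: FRET, excitation 422 nm, emission at 530 and 480 nm.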
RanGTP-Impb inh = inhibitors of RanGTP-importin-beta interaction, primary screen, biochemical, FRET, CFP-Ran, YFP-importin-beta, homogeneous; Ran GTPase (GTP-bound) - importin-beta complex; cell-free CFP-Ran/YFP-importin-beta FRET ratio; inhibition, % (concentration not given with the values); 300,000 compounds, 1.1% hits; AID 2216, 2009;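 active means more than half of the replicate wells show a fall in the fluorescence ratio signal beyond about 16%, limit read from the data, passing the limit was not always enough; inconclusive means exactly half of the replicate wells pass the set limit; inactive means fewer than half of replicates pass the limit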;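 further: 0% = DMSO wells and 100% = Ran loaded with GDP instead of GTP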
An asterisk follows results filed as active; u = inconclusive; x = not tested or not shown; + = active, no number; [ ] = dose if it differs, or a comment.

SMILES	Runt-SMMHC FRET	Hck Nef HTS	14-3-3 Bad inh	TbHK1 inh	Runt-CBFb FRET	RanGTP-Impb inh
CCCCC1=CC2=CC(=O)C(C)(OC(=O)c3cnc4ccccc4n3)C(=O)C2=CO1 (stereo not given)	-46.8	65.5*	-0.2	-14.9	-26.2	-41.7
CCOC(=O)N1CCN(C(=O)c2cc3c(=O)n4cccc(C)c4nc3s2)CC1	x	x	x	x	x	-1.4
O=C(Oc1ccc[nH]c1=O)c1cccc(Cl)c1	1.8	-8.0	-6.4	-5.8	5.7	-2.2
COc1ccc(CN2CCN(C(=O)CN3C(=O)C4C5C=CC(C5)C4C3=O)CC2)c(OC)c1OC (stereo not given)	0.4	-0.6	-3.7	4.3	-3.1	7.0
COc1ccccc1N1CCN(C(=O)c2cc3c(=O)n4cccc(C)c4nc3s2)CC1	x	x	x	x	x	31.0*
O=C1Cc2ccccc2C(c2ccccc2)N1 (stereo not given)	-4.5	0.6	79.2*	34.0	1.8	7.5
COc1cc2c(cc1OC)CN(CC(O)c1ccccc1)CC2 (stereo not given)	x	x	x	x	x	26.9*
CCOC(=O)c1c(NC(=O)CN2CCCCC2)sc2c1CCN(C(=O)OCC)C2	-8.9	6.3	-13.5	-8.5	-11.9	6.1
Clc1ccc(-c2nc(N3CCCCC3)nc3ccccc23)cc1	87.6*	3.1	-1.5	3.3	4.7	25.3*
O=C(/C=C/c1ccc2c(c1)OCO2)c1ccccn1	-6.3	11.7	2.2	-33.3	34.3	40.8*
CCOC(=O)c1c(NC(=S)Nc2ccccc2)sc2c1CCN(CCc1ccccc1)C2	85.5	10.4	-57.3	4.4	94.3*	x
Cc1ccc(N(C(=O)CNC(=O)c2ccco2)C(C(=O)NC2CCCC2)c2cccnc2)cc1F (stereo not given)	x	x	x	x	x	0.9
O=C(NCCc1ccccc1)C(=S)N1CCCCC1	2.1	8.4	-0.5	-3.6	-1.2	-0.5
Nc1ccc(-c2cc(N)n(-c3ccccc3)n2)cc1	-0.9	1.1	81.0*	-3.5	-3.9	1.1
COc1cc(-c2nc3cnccn3c2Nc2c(C)cccc2C)ccc1O	18.5	5.3	x	-18.5	12.2	52.5*
C=C(C)COc1ccc2c(C)c(CC(=O)OC)c(=O)oc2c1C	-8.0	2.8	-1.2	-22.2	-1.2	x
CCOc1cc(C2C(C#N)=C(N)SC(N)=C2C#N)ccc1OCCN1CCOCC1	15.3	1.1	-7.2	-19.5	23.6	u
N=c1sccn1CC(=O)NCc1ccc(Cl)cc1Cl	-1.6	16.2	-15.5	-1.1	0.6	3.0
O=C(NCc1ccco1)c1cc2ccc(O)cc2oc1=O	58.5*	+	x	-2.9	17.9	158.0*
COc1ccccc1C(=O)NNC(=S)NC(=O)c1sc2ccccc2c1Cl	-6.7	1.2	-4.1	-19.0	1.6	u
CCc1ccc(-c2ccc(SCC(=O)Nc3nnc(C)s3)nn2)cc1	2.1	-1.2	0.8	-1.3	-1.2	-1.1
CCN(CC)CCCNc1nc2ccccc2c2nc(-c3ccncc3)nn12	x	x	x	x	x	-2.1
COc1ccccc1Nc1nc(-c2sc(N)nc2C)cs1	x	x	x	x	x	1.9
Cc1nn(CC(=O)NCCCN2CCCC2)c(=O)c2nn(-c3ccccc3)c(C)c12	x	x	x	x	x	3.8
CN1CCc2c(sc(NC(=O)CS(=O)(=O)c3ccccc3)c2C(N)=O)C1	x	x	x	x	x	138.6*
SMILES	Runt-SMMHC FRET	Hck Nef HTS	14-3-3 Bad inh	TbHK1 inh	Runt-CBFb FRET	RanGTP-Impb inh
COc1ccc(N=c2oc3cc(O)ccc3cc2C(=O)NCC2CCCO2)cc1 (stereo not given)	64.1*	44.6	1.1	-1.6	81.7*	173.4*
Cc1ccc(-n2c(C)nc3c(cnn3-c3ccc(C)c(C)c3)c2=O)cc1C	3.9	-0.3	2.2	3.5	-1.3	30.1*
O=C1C2CC=C(Cl)CC2C(=O)N1CCC[n+]1cccc2ccccc21 (stereo not given)	0.5	3.9	-7.2	2.4	1.0	5.7
Brc1cc2c(cc1-c1nc3ccccc3s1)OCO2	x	x	x	x	x	0.5
CCn1c(=N)c(S(=O)(=O)c2ccccc2)cc2c(=O)n3ccccc3nc21	90.5*	18.4	78.8*	-1.2	20.6	169.8*
Cc1ccc(NC(=O)CN2C(=O)S/C(=C/c3ccc(-c4cc(C(=O)O)ccc4C)o3)C2=O)cc1C	-42.1	15.7	76.5*[fluorescence artefact?]	30.9	13.1	35.8*
Cc1cc(=O)oc2c3c4c(cc12)OCCN4CCC3	x	72.3*	-5.8	-7.7	4.0	143.1*
COc1cccc(OC)c1OCCCCCc1c(C)n[nH]c1C	2.6	2.7	80.8*	0.6	-3.2	4.8
CSc1nc2cc(C)nn2c(-c2ccccc2)c1C#N	-1.4	2.8	94.3*	-7.4	-3.1	-1.1
Cc1ccc(CN2[C@@H](CC3CCCCC3)COCCS2(=O)=O)cc1	x	x	x	x	x	1.7
CCOC(=O)CNc1c(-c2ccc(Cl)cc2)nc2cnccn12	59.8	-14.8	0.2	-7.8	27.9	33.3*
CCOC(=O)C1CCN(C(=O)Nc2ccc3c(c2)nc(C)n3C)CC1	0.7	5.9	-8.9	-2.2	3.6	0.0
COc1ccc(CCn2c(=N)c(S(=O)(=O)c3ccccc3)cc3c(=O)n4ccccc4nc32)cc1	x	x	x	x	x	-0.9
O=C(O)CSc1cc(C(=O)c2ccccc2O)cn2c(=O)c3c4c(sc3nc12)CCCC4	-84.6	3.1	75.0*	-1.6	-35.0	-11.1
C=CCN1C(=S)CC(c2ccccc2)=Nc2ccccc21	x	x	x	x	x	4.1
COC(=O)Cc1c(C)c2ccc(OCC(C)=O)c(C)c2oc1=O	-4.7	-9.0	0.9	-20.2	1.3	0.1
CC(C)Oc1ccc2c3c(c(=O)oc2c1)CCC3	0.1	1.8	-0.1	-14.9	-2.8	3.0
Cc1cccc2cc(C#N)c(NCCNS(=O)(=O)c3ccc4c(c3)OCCO4)nc12	76.0*	18.7	9.6	4.2	28.2	u
N#CC(c1nc2ccccc2nc1N1CCOCC1)S(=O)(=O)c1ccccc1 (stereo not given)	3.0	-13.7	2.8	-19.0	13.9	16.3*
O=C(N/C(=C\c1cccc(Br)c1)C(=O)N1CCOCC1)c1ccco1	x	x	x	x	x	1.8
NC(=O)[C@@H]1CCCN1Cc1c(C(=O)N2CCN(C3CCCCC3)CC2)nc2ccccn12	x	x	x	x	x	111.5*
Cc1ccccc1N1CCN(Cc2c[nH]c3ccccc23)CC1	-2.0	-19.1	70.5*	4.8	0.9	u
